Data published in ChEMBL document CHEMBL1124363, “Photoaffinity, biotinyl, and iodo analogues as probes for vasotocin receptors” (1989).
Where a SMILES comes first, the peptide text is derived from it. Bridges are numbered along the chain shown (N, C = ends). [ ]: non-standard residue; d: D form. The star is where a group is joined. Biotin = O=C1N[C@H]2[C@H](CS[C@H]2CCCCC(=O)*)N1; Phe(4-NH2) = Nc1ccc(C[C@H](N)C(=O)O)cc1; Mpa = O=C(O)CCS

Columns and labels:
[1] = Effective concentration of compound for half-maximal response in hydroosmotic toad bladder assay; assay type: functional; conditions: Amphibia; read-out: ED50 (the source's name)
Summary of the method: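 Toad hemibladders filled with Ringer's fluid diluted to half-strength with distilled water. Net osmotic water flux across the bladder wall measured gravimetrically by the Bentley method. ED-50 taken as the concentration giving a half-maximal water flow response.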

Rattus norvegicus [2] = species: Rattus norvegicus; assay: Antidiuretic activity of compound was assayed on water-loaded rats; assay type: functional, Urine
Rattus norvegicus [3] = assay: Pressor activity of compound was assayed on urethane-anesthetized, phenoxybenzamine-treated rats; assay type: functional; parameters: unit not given here

EC50 [1] [nM] | SMILES | Antidiuretic activity (Rattus norvegicus [2]) [U/mg] | Pressor activity (Rattus norvegicus [3])
0.49 | CC[C@H](C)[C@@H]1NC(=O)[C@H](Cc2ccc(O)cc2)NC(=O)[C@@H](N)CSSC[C@@H](C(=O)N2CCC[C@H]2C(=O)N[C@@H](CCCN=C(N)N)C(=O)N[C@@H](Cc2ccc(O)cc2)C(N)=O)NC(=O)[C@H](CC(N)=O)NC(=O)[C@H](CCC(N)=O)NC1=O (HELM PEPTIDE1{C.Y.I.Q.N.C.P.R.Y.[am]}$PEPTIDE1,PEPTIDE1,1:R3-6:R3$$$V2.0) | 25 | 0
12 | CC[C@H](C)[C@@H]1NC(=O)[C@H](Cc2ccc(O)cc2)NC(=O)CCSSC[C@@H](C(=O)N2CCC[C@H]2C(=O)N[C@@H](CCCN=C(N)N)C(=O)N[C@@H](Cc2ccc(NC(=O)CCCC[C@@H]3SC[C@@H]4NC(=O)N[C@@H]43)cc2)C(N)=O)NC(=O)[C@H](CC(N)=O)NC(=O)[C@H](CCC(N)=O)NC1=O ([Mpa]YIQNCPR[Phe(4-NH2)](Biotin)-NH2; disulfide 1-6) | 23 | 
2.1 | CC[C@H](C)[C@@H]1NC(=O)[C@H](Cc2ccccc2)NC(=O)[C@@H](N)CSSC[C@@H](C(=O)N2CCC[C@H]2C(=O)N[C@@H](CCCN=C(N)N)C(=O)N[C@@H](Cc2ccc(O)cc2)C(N)=O)NC(=O)[C@H](CC(N)=O)NC(=O)[C@H](CCC(N)=O)NC1=O (HELM PEPTIDE1{C.F.I.Q.N.C.P.R.Y.[am]}$PEPTIDE1,PEPTIDE1,1:R3-6:R3$$$V2.0) | 2.8 | 0
2.5 | CC[C@H](C)[C@@H]1NC(=O)[C@H](Cc2ccccc2)NC(=O)[C@@H](N)CSSC[C@@H](C(=O)N2CCC[C@H]2C(=O)N[C@@H](CCCN=C(N)N)C(=O)N[C@@H](Cc2ccc(O)c(I)c2)C(N)=O)NC(=O)[C@H](CC(N)=O)NC(=O)[C@H](CCC(N)=O)NC1=O (HELM PEPTIDE1{C.F.I.Q.N.C.P.R.[O=C([C@H](Cc1ccc(O)c(I)c1)N[*:1])[*:2]].[am]}$PEPTIDE1,PEPTIDE1,1:R3-6:R3$$$V2.0) | 0.41 | 

SMILES | EC50 [1] [nM] | Antidiuretic activity (Rattus norvegicus [2]) [U/mg] | Pressor activity (Rattus norvegicus [3])
CC[C@H](C)[C@@H]1NC(=O)[C@H](Cc2ccc(O)cc2)NC(=O)CCSSC[C@@H](C(=O)N2CCC[C@H]2C(=O)N[C@@H](CCCN=C(N)N)C(=O)N[C@@H](Cc2ccc(N)cc2)C(N)=O)NC(=O)[C@H](CC(N)=O)NC(=O)[C@H](CCC(N)=O)NC1=O (HELM PEPTIDE1{[O=C(CCS[*:3])[*:2]].Y.I.Q.N.C.P.R.[Nc1ccc(C[C@H](N[*:1])C(=O)[*:2])cc1].[am]}$PEPTIDE1,PEPTIDE1,1:R3-6:R3$$$V2.0) | 0.13 | 66 | 0
CC[C@H](C)[C@@H]1NC(=O)[C@H](Cc2ccc(O)cc2)NC(=O)[C@@H](N)CSSC[C@@H](C(=O)N2CCC[C@H]2C(=O)N[C@@H](CCCN=C(N)N)C(=O)NCC(N)=O)NC(=O)[C@H](CC(N)=O)NC(=O)[C@H](CCC(N)=O)NC1=O [VASOTOCIN] (HELM PEPTIDE1{C.Y.I.Q.N.C.P.R.G.[am]}$PEPTIDE1,PEPTIDE1,1:R3-6:R3$$$V2.0) | 0.022 | 231 | 160
CC[C@H](C)[C@@H]1NC(=O)[C@H](Cc2ccc(O)cc2)NC(=O)CCSSC[C@@H](C(=O)N2CCC[C@H]2C(=O)N[C@@H](CCCN=C(N)N)C(=O)N[C@@H](Cc2ccc(N=[N+]=[N-])cc2)C(N)=O)NC(=O)[C@H](CC(N)=O)NC(=O)[C@H](CCC(N)=O)NC1=O (HELM PEPTIDE1{[O=C(CCS[*:3])[*:2]].Y.I.Q.N.C.P.R.[[N-]=[N+]=Nc1ccc(C[C@H](N[*:1])C(=O)[*:2])cc1].[am]}$PEPTIDE1,PEPTIDE1,1:R3-6:R3$$$V2.0) | 0.09 | 40 | 
